High-throughput results deposited in PubChem BioAssay by several laboratories.
This is one part of a sample in which hits are shown more often than they occur.
CHOP UPR activ: activators of apoptotic arm of unfolded protein response (CHOP); activation, % at 10 µM; 0.34% of 330,000 active; CHO-CHOP luciferase reporter, UPR activation, luminescence; percent of tunicamycin response over DMSO baseline; AID 449763;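 active = at 10 µM dose, activation of 40% or more, normalized to positive control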;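 also: 100% = tunicamycin at 10 µg/mL and 0% = DMSO alone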
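Evaluation: % reporter activation, DMSO baseline versus tunicamycin full activation; System: CHO-CHOP luciferase reporter cell line; Input: 500 cells/well; Incubation: 6 h compound treatment, 37 °C; Measured by: Steady-Glo luciferase luminescence; Dosing: one dose, 10 µM in 0.5% DMSO; Buffer or medium: F12 medium, 10% FBS; Benchmarks: positive tunicamycin 10 µg/mL, negative DMSO alone.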
CHOP inh: CHOP inhibition in unfolded protein response; AID 2732; 3.8% of 220,000 active; CHO-K1 CHOP-promoter luciferase, tunicamycin-induced, 15-18 h; inhibition, % at 10 µM;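 active = compounds that reduced the stress-induced luciferase reporter signal by more than about 70% of percent inhibition, limit read from the data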;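 also: 0% = tunicamycin plus vehicle and 100% = wells without tunicamycin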
UPR XBP1 act: adaptive UPR (XBP1) activation. CHO-XBP1 luciferase reporter, IRE1-XBP1 UPR activation, luminescence; percent of tunicamycin response, DMSO as zero. activation, % at 20 µM. 0.33% of 330,000 active;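 active = versus positive control, 20 µM dose yields 30% or more activation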;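 also: 100% = tunicamycin at 10 µg/mL and 0% = DMSO only wells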
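Material: CHO cell line with stable XBP1 luciferase reporter; buffer or medium: F12 medium containing 10% fetal bovine serum; compound: single point, 20 µM final compound, 1% DMSO; incubation: 6 h treatment, 37 °C; measured by: glow luminescence from Steady-Glo reagent; evaluation: activation, % of tunicamycin; control set: tunicamycin high, DMSO low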
H9c2 protect: modulators protecting cardiomyocytes from myocardial damage | H9c2 cardiomyocytes, H2O2 injury protection, ATPLite, 2 h | protection from H2O2 cell death, % at 20 µM | 0.63% of 360,000 active;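 active = compounds giving at least 50% protection of heart cells from peroxide-induced death in the single-dose screen, raw or plate-pattern-corrected value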;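 also: 0% = DMSO wells with peroxide and 100% = DMSO wells without peroxide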
iPSC survival up: hiPSC single-cell survival enhancement | ATPlite luminescence; 100% = ROCK inhibitor wells, 0% = DMSO | survival enhancement, % at 20 µM | 0.044% of 360,000 active; in the data active = survival enhancement above about 18%;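 also: cells exposed to compounds for 16 hours before the ATP read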
UPR CHOP confirm: apoptotic UPR (CHOP) activation, confirmed. shares compounds with CHOP UPR activ. CHO-CHOP cells, CHOP-luciferase reporter luminescence; percent of tunicamycin response, DMSO as zero. activation, % at 10 µM. 64% of 1,000 active; in the data active = activation above about 33%;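 also: 0% = DMSO wells and 100% = tunicamycin 10 µg/mL wells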
* = called active by the depositor; . = no result shown.

SMILES	CHOP UPR activ	CHOP inh	UPR XBP1 act	H9c2 protect	iPSC survival up	UPR CHOP confirm
CC(C)OC(=O)c1cc(C(=O)c2cc(Br)ccc2O)coc1=N	2	19	-1	-15	0	.
CCOC(=O)C1CCN(Cc2ccc(O)c3ncccc23)CC1	235*	.	6	18	1	142*
O=C(Nc1ccc(Br)cc1)c1cccc(-n2cnnn2)c1	5	.	3	-3	0	.
CCn1c(C)cc2c(c1=O)C(c1ccccc1)C(C(=O)OC)=C(N)O2 (stereo not given)	0	19	-2	1	-2	.
COc1cc(/C=C/C(=O)O)cc(S(=O)(=O)Nc2ccc3c(c2)CCC3)c1OC	1	.	-2	-2	0	.
CC(=O)c1ccc(S(=O)(=O)N2CCN(C(=O)c3ccc(-n4nc(C)c(Cl)c4C)cc3)CC2)cc1	4	.	0	-12	0	.
S=C1SCN(Cc2ccco2)CN1Cc1ccco1	59*	-147	7	-3	-1	47*
CCOc1cc(/C=N/NC(N)=O)cc(Br)c1OCC(=O)Nc1ccccc1C	2	-18	1	11	1	.
O=C(CN(Cc1ccc(F)cc1)C(=O)c1ccco1)NCc1ccc(F)cc1	-1	-9	-2	1	-2	.
CC(C)(C)c1ccc(C(=O)NCCC(=O)NCc2ccc(F)cc2)cc1	.	.	.	1	0	.
O=C(NC1CCCC1)C(c1ccc(F)cc1)N(Cc1ccc(Cl)cc1)C(=O)CCl (stereo not given)	149*	106*	2	-7	-2	70*
O=[N+]([O-])c1ccc2nc(Cl)nc(-c3ccccc3)c2c1	106*	.	16	-2	0	87*
Cc1cccc(OCC(=O)N/N=C\c2cn(C)c3ccccc23)c1	1	55	0	0	2	.
O=C(Nc1ccc(N2CCOCC2)cc1)c1ccc([N+](=O)[O-])o1	57*	.	0	-16	-1	61*
CCOC(=O)c1c(C)oc2c1c(C(c1cccnc1)N1CCCCC1)c(O)c1ccccc12 (stereo not given)	114*	17	11	-24	-1	182*
O=S(=O)(Nc1ccc2oc(-c3ccccc3)nc2c1)c1ccccc1	4	.	5	-6	3	.
Cc1c(C#N)c(NC(=O)CCl)n(Cc2cccs2)c1C	87*	53	-2	-11	-2	71*
c1ccc(Nc2ccccc2)cc1	0	.	1	1	0	.
O=C1/C(=C/c2ccccc2[N+](=O)[O-])COc2ccccc21	173*	95*	-1	2	-1	85*
COc1cc(C(=O)Sc2ccc(Cl)cc2)cc(OC)c1OC	55*	62	21	5	-3	73*
CCCCOC(=O)/C=C\C(=O)NC(N)=O	88*	-24	-5	-12	-1	121*
NNC(=O)CN1CCN(c2ncc(C(F)(F)F)cc2Cl)CC1	0	-4	1	4	-2	.
CCNC(=S)N1CCN(C(=O)C(Cc2ccccc2)NC(C)=O)CC1 (stereo not given)	52*	-5	-4	2	0	0
O=c1c2c3c(sc2ncn1/N=C/c1ccc([N+](=O)[O-])o1)CCCC3	213*	57	-9	-2	-1	195*
COc1ccc(S(=O)(=O)N(CCc2ccccc2)CC(=O)N/N=C/c2ccc3c(c2)OCO3)cc1	1	33	0	-4	0	.
SMILES	CHOP UPR activ	CHOP inh	UPR XBP1 act	H9c2 protect	iPSC survival up	UPR CHOP confirm
O=C1C=C(N2CCOCC2)c2ccccc2C1=O	41*	.	-8	-17	0	3
Cc1nnc(NC(=O)CCn2cnc3ccccc3c2=O)s1	-1	0	3	0	0	.
O=[n+]1c2c(n([O-])c3cc(F)c(N4CCCC4)cc31)CCC2	41*	.	24	-1	-2	-1
CS(=O)(=O)c1ccc(S(=O)CC(=O)Oc2ccc(Cl)cc2)c([N+](=O)[O-])c1 (stereo not given)	51*	108*	-9	.	.	24
Cc1[nH]c2c(C)cccc2c1CCNC(=O)c1ccc2c(c1[N+](=O)[O-])C(=O)c1ccccc1C2=O	48*	-1	2	11	-4	40*
O=[N+]([O-])c1ccc(C=Nc2ccc(Cl)c([N+](=O)[O-])c2)s1	61*	-25	-3	-18	-5	49*
COc1cc(Nc2nnc(C)s2)c(Cl)cc1Cl	0	27	-1	-2	-2	.
CC(=O)N1c2c(cc(Br)cc2S(=O)(=O)NCc2cccnc2)CC1C (stereo not given)	0	-3	2	2	6	.
COc1ccc2cc(C3=CC(=O)CC(C)(C)C3=O)ccc2c1	.	.	.	7	-1	.
Cc1nc(N)sc1-c1csc(N(C)c2ccc(O)cc2)n1	5	25	4	-4	-1	.
Cc1csc(N2CCCC2c2nc3cc(Cl)c(N4CCCCC4)cc3n2CCCO)n1 (stereo not given)	-1	.	-1	7	7	.
CC(C)CCNC(=O)c1ccc2c(SCC(=O)O)c3c(nc2c1)CCCC3	44*	-22	-1	0	1	-1
O=C(Nc1ccc(Cc2ccncc2)cc1)c1ccc([N+](=O)[O-])o1	63*	.	-5	-16	0	78*
CCCCOc1ccc(N2C(=O)CC(N(O)c3ccccc3)C2=O)cc1 (stereo not given)	146*	8	4	-4	-1	165*
COc1ccc2cc(C[C@@H]3CC[C@@H](CO)O3)ccc2c1	5	.	4	-14	-2	.
CCOC(=O)c1c(NC(=O)c2ccco2)sc2c1CCCC2	-1	4	0	-4	-1	.
CC(=O)Nc1cccc(C(=O)NN2C(=O)NC3(CCC(C)CC3)C2=O)c1 (stereo not given)	.	.	.	1	-3	.
C/C(=N\NC(=O)c1ccc(F)cc1)c1ccccn1	303*	.	-1	12	-1	267*
O=C(c1ccc(CS(=O)c2ccccc2Cl)o1)N1CCN(C2CCCCC2)CC1 (stereo not given)	.	.	.	7	-2	.
O=S(=O)(c1ccc(S(=O)(=O)N2CCCC3(CCCCC3)C2)cc1)N1CCCCC1	52*	33	20	-4	-2	2
Cc1cccc(N=Nc2ccc(O)c3ncccc23)c1	86*	105*	7	8	-1	69*
C=CCOC(=O)c1sc(NC(=O)c2ccc(OC)cc2)nc1C	43*	27	5	-19	0	0
